NPY-Y1 PAM-ag = potentiators or agonists of human neuropeptide Y receptor Y1. P25929. NPY-Y1 expressing cells, potentiator/agonist activation. activation, % at 3.6 µM. 220,000 tested, 0.37% active. AID 1304; in the data active means activation above about 33%, passing the limit was not always enough;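 further: cells stimulated with NPY at EC10 then isoproterenol at EC100; 0% = low agonist plus stimulus and 100% = saturating agonist plus stimulus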
Target sequence (P25929 whole entry, looked up): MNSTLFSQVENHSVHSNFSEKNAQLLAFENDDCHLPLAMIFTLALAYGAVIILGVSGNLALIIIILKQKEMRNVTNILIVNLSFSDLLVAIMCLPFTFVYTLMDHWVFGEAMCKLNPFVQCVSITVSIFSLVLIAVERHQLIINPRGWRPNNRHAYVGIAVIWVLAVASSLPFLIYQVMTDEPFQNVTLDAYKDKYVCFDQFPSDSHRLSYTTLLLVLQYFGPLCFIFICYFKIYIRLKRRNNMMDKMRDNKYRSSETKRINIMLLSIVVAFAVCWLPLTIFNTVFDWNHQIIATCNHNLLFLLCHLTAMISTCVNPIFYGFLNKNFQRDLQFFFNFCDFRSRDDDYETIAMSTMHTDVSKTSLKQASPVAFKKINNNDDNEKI
NPY-Y2 PAM-ag = potentiates or activates human NPY-Y2 receptor. P49146. cells expressing NPY-Y2, potentiator/agonist read-out. activation, % at 3.6 µM. 220,000 tested, 0.45% active. AID 1359; in the data active means activation above about 27%;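 further: cells stimulated with NPY near EC25 plus isoproterenol at EC100; 0% = vehicle plus submaximal agonist and 100% = vehicle plus saturating agonist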
NPY-Y2 antag = NPY-Y2 (human) receptor antagonism. 140,000 tested, 0.99% active. AID 793. P49146. inhibition, % at 2.7 µM. NPY-Y2 expressing cells, antagonist mode; in the data active means inhibition above about 17%;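 further: 0% = vehicle with agonist challenge and 100% = reference antagonist with challenge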
NPY-Y1 antag = NPY-Y1 (human) receptor antagonism; P25929; HEK293-CNG Y1 cells, membrane potential fluorescence; NPY at EC95, then isoproterenol; inhibition, % at 3.6 µM; 200,000 tested, 1% active; AID 1040;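 active means inhibition above the campaign mean inhibition of all tested compounds plus 3 SD, cut at about 20% in these data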;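 further: 0% = DMSO wells given NPY plus isoproterenol and 100% = isoproterenol alone without NPY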
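System: HEK293 cells with Y1 receptor plus CNG channel / Probe or stimulus: NPY 25 nM then isoproterenol 1 µM plus Ro 20-1724 25 µM / Compound: one concentration, 3.6 µM, in 0.4% DMSO / Schedule: compound incubation 1 h at room temperature, readout 45 min post-stimulation / Measured by: membrane potential fluorescence / Read-out: % inhibition of NPY effect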
bCat nuc transl = beta-catenin nuclear translocation modulation. HeLa beta-catenin nuclear translocation, immunofluorescence imaging. nuclear translocation activity, % at 5 µM. 190,000 tested, 0.3% active;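 active means nuclear translocation activity above 50% at 5 µM, with a well cell count of 50 or more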;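 further: per-cell ratio of nuclear to cytoplasmic median beta-catenin stain intensity; plate controls were DMSO negative control for no effect and GSK-3 inhibitor IX positive control for full effect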
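Signal – beta-catenin immunofluorescence imaging with DAPI · Test system – human HeLa cell line · Dosing – 5 µM primary single dose, 0.1% DMSO, 0.02–20 µM confirmation series · Measure – % activation, nuclear-to-cytoplasmic median beta-catenin signal ratio per cell · Incubation – 24 h compound exposure at 37°C, 5% CO2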
MT stabilize HCS = stabilizes microtubules in HeLa cells | AID 2205 | % tubulin-high responders, % at 10 µM | HeLa tubulin immunostaining HCS, 24 h; share of cells brighter than vehicle mean+2SD | 200,000 tested, 0.83% active;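 active means plate Z-score above 3 for both tubulin-high and condensed-nucleus cell shares, with cell loss under 80%, at 10 µM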;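 further: anti alpha tubulin signal scored within the nucleus-defined area of each cell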
Active calls of the source: *; nt = not tested or not shown. Only some compounds are listed: those with a hit (about 2.6% of all), similar ones and a draw of the others.

SMILES | NPY-Y1 PAM-ag | NPY-Y2 PAM-ag | NPY-Y2 antag | NPY-Y1 antag | bCat nuc transl | MT stabilize HCS
COc1ccc(-c2n[nH]c(C(F)(F)F)c2-c2cc3ccccc3o2)c(O)c1 | 42 | 23 | -3 | -14 | 94* | 30*
Cc1ccc(C)c(OCC(O)CN2CCCCC2C)c1 (centres undefined) | 101* | 80* | 2 | -10 | 3 | 2
COCCNC(=O)C(c1ccccc1)N(Cc1cccs1)C(=O)Cn1nnc2ccccc21 (centres undefined) | -12 | -1 | 2 | -5 | 0 | 2
O=C(O)C(=O)/C(=C\c1cccc2ccccc12)c1ccc2ccccc2n1 | 23 | -8 | 2 | 4 | nt | 41*
c1ccc2c(c1)OC(CCCN1CCCCC1)c1ccccc1S2 (centres undefined) | -66 | -21 | 17* | 40* | -1 | 3
OCCOCCn1c2ccccc2c2ccccc21 | 12 | 10 | 2 | -5 | -2 | 4
COc1ccc(N(C)S(=O)(=O)c2cccc(C(=O)NCc3ccc4c(c3)OCO4)c2)cc1 | -11 | 8 | nt | 2 | -2 | 2
Cc1ccc(C)c(C2NC(=O)c3ccccc3N2)c1 (centres undefined) | 32 | -26 | nt | nt | 64* | nt
Nc1[nH]n(-c2ccccc2)c(=O)c1N=Nc1ccc2c(c1)OCO2 | 39 | 3 | nt | nt | 1 | nt
COc1ccc(/C=N/NC(=O)c2[nH]c3ccc(Br)cc3c2-c2ccccc2)cc1 | -32 | -10 | 2 | 14 | 42 | 14*
Cc1nn(-c2ccccc2)c(C)c1[N+](=O)[O-] | 1 | -6 | nt | 8 | -2 | 3
c1ccc(CN2CCN(c3nc(NCc4ccco4)c4ccccc4n3)CC2)cc1 | -26 | -16 | 28* | 31* | -1 | 2
COc1ccc(CNC(=O)C2CCCN(Cc3nc(-c4cccc(C)c4)oc3C)C2)cc1 (centres undefined) | -22 | -23 | nt | 3 | -11 | 2
CCOC(=O)c1c(C)nc2sc(C(=O)Nc3ccc(OC)cc3)c(N)c2c1-c1ccc(OC)cc1 | -29 | -14 | 0 | 3 | -6 | 24*
C=CCNC(=O)/C(=C/c1cccc([N+](=O)[O-])c1)NC(=O)c1ccco1 | 5 | -9 | nt | 2 | 0 | 2
O=C(COc1ccc2ccccc2c1)Nc1ccc2c3c(cccc13)CC2 | -3 | 5 | 21* | 10 | 0 | 2
CCOc1ccc(Oc2ccc(C(F)(F)F)cc2N)cc1 | 6 | 0 | 0 | 1 | 1 | 3
C=CCCCCCCCCC(=O)NNC1=CC(=O)CC(C)(C)C1 | 13 | 11 | 2 | 5 | -1 | 3
CN1CCc2c1nc1ccccc1c2N=C1CCCN1Cc1ccccc1 | -46 | -16 | 22* | 22* | -4 | 2
O=C(NCCC1=CCCCC1)C1CCN(S(=O)(=O)c2ccc(Br)s2)CC1 | 9 | 0 | 2 | 4 | -6 | 3
Nc1nn(-c2ccccc2)c(N)c1N=Nc1ccc2c(c1)OCO2 | -9 | 6 | 0 | 3 | 78* | 25*
COCCCNC(=O)c1c(N)n(/N=C/c2cccs2)c2nc3ccccc3nc12 | -2 | 6 | 19* | 7 | 2 | 3
CN(C)S(=O)(=O)c1cccc(NC(=S)NN=C(Cc2ccccc2)Cc2ccccc2)c1 | -13 | -2 | 3 | 6 | 1 | 2
COC(=O)c1cc(Cl)c(NC(=O)/C=C/c2ccc(OC)cc2)cc1OC | 26 | 14 | 2 | -1 | 8 | 26*
NC(=O)c1ccccc1N=Cc1ccccn1 | -29 | -6 | 1 | -1 | -2 | 5
SMILES | NPY-Y1 PAM-ag | NPY-Y2 PAM-ag | NPY-Y2 antag | NPY-Y1 antag | bCat nuc transl | MT stabilize HCS
CCc1ccc(S(=O)(=O)NC(=S)NC2CCCCC2)cc1 | -40 | -11 | nt | -1 | 0 | 5
Cc1cc(-c2ccc(NC(=O)[C@@H]3CCCC[C@@H]3C(=O)O)c(C)c2)ccc1NC(=O)[C@@H]1CCCC[C@@H]1C(=O)O | -4 | 2 | nt | 0 | 0 | 2
O=C(OCC(=O)c1c[nH]c2ccccc12)c1ccc(Br)o1 | 63* | 70* | 1 | -3 | -1 | 1
CCc1ccc(C2NC(=S)NC3=C2C(=O)CC(C)(C)C3)cc1 (centres undefined) | -9 | 8 | -2 | 0 | 4 | 6
O=C(NNc1ncnc2ccccc12)c1cccc(Cl)c1 | -4 | 0 | nt | nt | -1 | nt
Cc1nc2c(sc3nc4c(cc32)COC(C)(C)C4)c(=O)n1CC(=O)NCc1ccco1 | -22 | -6 | 4 | -4 | nt | 28*
CCCC(=O)NCc1cc(-c2nn(C)c(=O)c3ccccc23)ccc1OC | 0 | 4 | nt | 6 | -1 | 2
CC(C)CCNC(=O)C1(c2cccs2)CCOCC1 | 14 | -6 | nt | -2 | -3 | 1
COc1ccc(Nc2nc(N3CCCCC3)nc3ccccc23)c(OC)c1 | -24 | -7 | 50* | 41* | nt | 3
COc1ccc(CCNc2ccc(N3C(=O)CC(C)C3=O)cc2[N+](=O)[O-])cc1 (centres undefined) | -4 | -16 | nt | 4 | 0 | 7
CC1CCC(NC(=O)C2c3ccccc3C(=O)N2Cc2cccs2)CC1 (centres undefined) | -15 | 0 | 12 | 18 | -1 | 7
COc1ccc(N2CCN(C(=O)c3cc4c(s3)-c3ccccc3S(=O)(=O)C4)CC2)cc1 | 81* | 67* | nt | nt | 1 | nt
COc1ccccc1N=CC1=C(O)CC(c2ccccc2)CC1=O (centres undefined) | -41 | -9 | 10 | 5 | 96* | 5
COc1cc2c(C(=O)N3CCN(c4ccccc4)CC3)c(C)oc2cc1Br | -7 | 2 | 5 | 6 | -2 | 26*
N#C/C(=C\c1cccn1-c1ccccc1)C(=O)NC1CCCCC1 | -30 | -14 | 7 | 1 | 3 | 30*
Cc1ccc(OCCCOc2cccc3cccnc23)cc1C | -34 | -9 | 8 | 13 | 2 | 2
CCOC(=O)C1CCN(c2ncnc3c2cnn3-c2ccccc2)CC1 | -25 | 5 | 5 | 1 | 0 | 3
O=C(N/N=C\c1c(O)ccc2ccccc12)c1ccc(S(=O)(=O)N2CCCCC2)cc1 | -17 | 3 | 0 | -3 | 4 | 3
CCOC(=O)c1c(-c2ccccc2)oc2ccc(O)c(CN(C)C)c12 | -49 | -35 | 25* | 22* | nt | 2
O=C(N/N=C/c1ccccc1Cl)c1[nH]c2ccc(Br)cc2c1-c1ccccc1 | -15 | -3 | 8 | 10 | 94* | 7
